# Test results taken from ChEMBL document CHEMBL4339207, “Kinase inhibitions in pyrido[4,3-h] and [3,4-g]quinazolines: Synthesis, SAR and molecular modeling studies” (Bioorg Med Chem, 2019).
# How the values were obtained:
# [1] = target: Dual specificity tyrosine-phosphorylation-regulated kinase 1A (Rattus norvegicus) (UniProt Q63470); experiment: Inhibition of rat DYRK1A kinase domain (1 to 499 residues) expressed in bacteria assessed as residual activity at 1 uM using KKISGRLSPIMTEQ as substrate in presence of [gamma33P]ATP relative to control
# [2] = species on record: Sus scrofa; experiment: Inhibition of porcine brain CK1delta/epsilon assessed as residual activity at 1 uM using RRKHAAIGSpAYSITA as substrate in presence of [gamma33P]ATP relative to control
# [3] = target: T1, Glycogen synthase kinase-3 (Sus scrofa) (UniProt B2LUN4+I6LNT8); experiment: Inhibition of porcine brain GSK3alpha/beta assessed as residual activity at 10 uM using YRRAAVPPSPSLSRHSSPHQSpEDEEE as substrate in presence of [gamma33P]ATP relative to control
# Outline: (§1)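 Radiometric kinase assay (method A, ³³P). GSK-3α/β affinity-purified from porcine brain (Sus scrofa domesticus). Inhibitors tested at 10 µM and 1 µM. Result reported as % residual kinase activity. Assays run in triplicate.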
# [4] = target: Dual specificity protein kinase CLK1 (Mus musculus) (UniProt P22518); experiment: Inhibition of recombinant mouse CLK1 expressed in bacteria assessed as residual activity at 1 uM using GRSRSRSRSRSR as substrate in presence of [gamma33P]ATP relative to control
# [5] = target: T2, Cyclin-dependent kinase 5/CDK5 activator 1 (Homo sapiens) (UniProt Q00535+Q15078); experiment: Inhibition of recombinant human CDK5/p25 expressed in bacteria assessed as residual activity at 1 uM using histone H1 as substrate in presence of [gamma33P]ATP relative to control
# Outline: (§2)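 Recombinant human CDK5/p25 expressed in bacteria was used with histone H1 as substrate in a ³³P radioassay. Residual activity (%) was measured at 10 µM and 1 µM compound, in triplicate.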
# [6] = target: T1, Glycogen synthase kinase-3 (Sus scrofa); experiment: Inhibition of porcine brain GSK3alpha/beta assessed as residual activity at 1 uM using YRRAAVPPSPSLSRHSSPHQSpEDEEE as substrate in presence of [gamma33P]ATP relative to control; outline: as §1
# [7] = species on record: Sus scrofa; experiment: Inhibition of porcine brain CK1delta/epsilon assessed as residual activity at 10 uM using RRKHAAIGSpAYSITA as substrate in presence of [gamma33P]ATP relative to control
# [8] = target: Dual specificity tyrosine-phosphorylation-regulated kinase 1A (Rattus norvegicus) (UniProt Q63470); experiment: Inhibition of rat DYRK1A kinase domain (1 to 499 residues) expressed in bacteria assessed as residual activity at 10 uM using KKISGRLSPIMTEQ as substrate in presence of [gamma33P]ATP relative to control
# [9] = target: T2, Cyclin-dependent kinase 5/CDK5 activator 1 (Homo sapiens); experiment: Inhibition of recombinant human CDK5/p25 expressed in bacteria assessed as residual activity at 10 uM using histone H1 as substrate in presence of [gamma33P]ATP relative to control; outline: as §2
# [10] = target: Dual specificity protein kinase CLK1 (Mus musculus) (UniProt P22518); experiment: Inhibition of recombinant mouse CLK1 expressed in bacteria assessed as residual activity at 10 uM using GRSRSRSRSRSR as substrate in presence of [gamma33P]ATP relative to control
# [11] = target: Dual specificity protein kinase CLK1 (Mus musculus, UniProt P22518); experiment: Inhibition of recombinant mouse CLK1 expressed in bacteria using GRSRSRSRSRSR as substrate in presence of [gamma33P]ATP
# [12] = target: Dual specificity tyrosine-phosphorylation-regulated kinase 1A (Rattus norvegicus) (UniProt Q63470); experiment: Inhibition of recombinant full-length rat N-terminal GST-tagged DYRK1A was expressed in Escherichia coli assessed as residual activity at 10 uM using DYRKtide as substrate measured after 60 mins by ADP-Glo luminescence assay relative to control
# [13] = target: T3, Dual specificity protein kinase CLK1 (Homo sapiens, UniProt P49759); experiment: Inhibition of recombinant human N-terminal GST-tagged CLK1 (129 to end residues) expressed in baculovirus infected Sf9 insect cells assessed as residual activity at 1 uM using MBP as substrate measured after 60 mins by ADP-Glo luminescence assay relative to control
# Target sequence in this assay (P49759 whole entry, looked up): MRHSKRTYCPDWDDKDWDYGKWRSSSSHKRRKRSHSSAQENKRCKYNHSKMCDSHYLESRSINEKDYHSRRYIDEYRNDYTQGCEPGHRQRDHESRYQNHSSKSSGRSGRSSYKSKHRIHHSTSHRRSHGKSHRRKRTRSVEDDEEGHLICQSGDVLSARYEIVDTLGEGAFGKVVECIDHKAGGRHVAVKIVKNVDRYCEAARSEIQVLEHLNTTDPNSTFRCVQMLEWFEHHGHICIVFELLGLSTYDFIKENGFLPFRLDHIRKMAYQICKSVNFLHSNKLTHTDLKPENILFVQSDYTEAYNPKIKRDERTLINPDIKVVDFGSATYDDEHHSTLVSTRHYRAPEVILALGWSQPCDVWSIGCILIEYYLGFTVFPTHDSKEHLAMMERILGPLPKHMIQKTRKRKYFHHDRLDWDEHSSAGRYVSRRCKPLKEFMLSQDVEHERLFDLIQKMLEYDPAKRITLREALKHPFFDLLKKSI
# [14] = target: T2, Cyclin-dependent kinase 5/CDK5 activator 1 (Homo sapiens); experiment: Inhibition of recombinant human full-length N-terminal GST-tagged CDK5/p25 expressed in baculovirus infected Sf9 insect cells assessed as residual activity at 10 uM using histone H1 as substrate measured after 10 mins relative to control
# [15] = target: T4, Casein kinase I (Homo sapiens) (UniProt Q9HCP0+P78368+P48730+P49674+P48729); experiment: Inhibition of CK1 (unknown origin) assessed as residual activity at 10 uM relative to control
# [16] = target: T5, Glycogen synthase kinase-3 (Homo sapiens) (UniProt P49840+P49841); experiment: Inhibition of GSK3 (unknown origin) assessed as residual activity at 1 uM relative to control
# [17] = target: T3, Dual specificity protein kinase CLK1; experiment: Inhibition of recombinant human N-terminal GST-tagged CLK1 (129 to end residues) expressed in baculovirus infected Sf9 insect cells sing MBP as substrate measured after 60 mins by ADP-Glo luminescence assay
# Target sequence in this assay (P49759 whole entry): as the sequence (P49759 whole entry, looked up) above
# [18] = target: Dual specificity tyrosine-phosphorylation-regulated kinase 1A (Rattus norvegicus, UniProt Q63470); experiment: Inhibition of recombinant full-length rat N-terminal GST-tagged DYRK1A was expressed in Escherichia coli using DYRKtide as substrate measured after 60 mins by ADP-Glo luminescence assay
# [19] = target: Dual specificity tyrosine-phosphorylation-regulated kinase 1A (Rattus norvegicus) (UniProt Q63470); experiment: Inhibition of recombinant full-length rat N-terminal GST-tagged DYRK1A was expressed in Escherichia coli assessed as residual activity at 1 uM using DYRKtide as substrate measured after 60 mins by ADP-Glo luminescence assay relative to control
# [20] = target: T5, Glycogen synthase kinase-3 (Homo sapiens); experiment: Inhibition of GSK3 (unknown origin) assessed as residual activity at 10 uM relative to control
# [21] = target: T3, Dual specificity protein kinase CLK1; experiment: Inhibition of recombinant human N-terminal GST-tagged CLK1 (129 to end residues) expressed in baculovirus infected Sf9 insect cells assessed as residual activity at 10 uM using MBP as substrate measured after 60 mins by ADP-Glo luminescence assay relative to control
# Target sequence in this assay (P49759 whole entry, looked up): as above
# [22] = target: T2, Cyclin-dependent kinase 5/CDK5 activator 1 (Homo sapiens); experiment: Inhibition of recombinant human full-length N-terminal GST-tagged CDK5/p25 expressed in baculovirus infected Sf9 insect cells assessed as residual activity at 1 uM using histone H1 as substrate measured after 10 mins relative to control
# [23] = target: T4, Casein kinase I (Homo sapiens); experiment: Inhibition of CK1 (unknown origin) assessed as residual activity at 1 uM relative to control
# Dual specificity protein kinase CLK1 (Mus musculus), sequence (P22518 whole entry, looked up): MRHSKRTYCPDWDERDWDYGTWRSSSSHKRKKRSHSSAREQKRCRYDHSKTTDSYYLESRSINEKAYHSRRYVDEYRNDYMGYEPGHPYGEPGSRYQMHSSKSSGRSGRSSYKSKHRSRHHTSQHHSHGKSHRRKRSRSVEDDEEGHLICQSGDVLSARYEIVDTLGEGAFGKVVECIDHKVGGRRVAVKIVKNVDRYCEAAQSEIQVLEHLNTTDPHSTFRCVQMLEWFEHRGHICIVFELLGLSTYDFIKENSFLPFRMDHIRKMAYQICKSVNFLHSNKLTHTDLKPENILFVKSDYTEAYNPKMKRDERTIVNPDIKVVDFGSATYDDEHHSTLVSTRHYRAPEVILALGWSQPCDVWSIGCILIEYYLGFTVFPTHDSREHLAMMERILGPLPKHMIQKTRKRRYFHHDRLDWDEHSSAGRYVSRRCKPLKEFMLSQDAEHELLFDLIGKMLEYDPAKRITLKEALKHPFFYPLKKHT
# T2 sequence (Q00535 whole entry): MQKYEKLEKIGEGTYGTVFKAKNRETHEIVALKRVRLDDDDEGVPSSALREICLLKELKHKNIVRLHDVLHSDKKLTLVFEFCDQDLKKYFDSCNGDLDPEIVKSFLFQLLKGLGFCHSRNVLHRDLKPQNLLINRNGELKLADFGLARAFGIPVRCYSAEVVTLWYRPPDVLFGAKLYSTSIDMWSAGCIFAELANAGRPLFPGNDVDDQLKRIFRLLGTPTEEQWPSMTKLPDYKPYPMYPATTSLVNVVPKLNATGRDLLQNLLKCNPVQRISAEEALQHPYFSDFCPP
# T2 sequence (Q15078 99-307 partner limits assumed): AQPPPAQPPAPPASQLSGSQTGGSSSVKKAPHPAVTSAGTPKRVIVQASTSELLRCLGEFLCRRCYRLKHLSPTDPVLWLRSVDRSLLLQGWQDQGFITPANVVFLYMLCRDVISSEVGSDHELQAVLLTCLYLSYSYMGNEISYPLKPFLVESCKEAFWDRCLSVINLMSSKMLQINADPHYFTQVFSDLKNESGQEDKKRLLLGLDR
# T5 sequence (P49840 whole entry, looked up): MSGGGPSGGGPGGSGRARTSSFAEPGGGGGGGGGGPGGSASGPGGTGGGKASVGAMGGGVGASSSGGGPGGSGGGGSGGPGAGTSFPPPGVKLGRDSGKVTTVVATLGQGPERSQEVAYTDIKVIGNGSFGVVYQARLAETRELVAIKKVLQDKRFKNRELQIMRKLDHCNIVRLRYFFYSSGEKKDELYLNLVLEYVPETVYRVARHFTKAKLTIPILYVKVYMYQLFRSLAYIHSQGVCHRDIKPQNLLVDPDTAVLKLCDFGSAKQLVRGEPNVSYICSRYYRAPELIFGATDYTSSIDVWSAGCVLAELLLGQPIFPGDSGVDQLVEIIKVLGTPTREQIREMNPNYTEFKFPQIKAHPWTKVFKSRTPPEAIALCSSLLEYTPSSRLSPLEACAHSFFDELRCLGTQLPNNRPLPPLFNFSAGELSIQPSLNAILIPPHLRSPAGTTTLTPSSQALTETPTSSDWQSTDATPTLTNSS
# T5 sequence (P49841 whole entry, looked up): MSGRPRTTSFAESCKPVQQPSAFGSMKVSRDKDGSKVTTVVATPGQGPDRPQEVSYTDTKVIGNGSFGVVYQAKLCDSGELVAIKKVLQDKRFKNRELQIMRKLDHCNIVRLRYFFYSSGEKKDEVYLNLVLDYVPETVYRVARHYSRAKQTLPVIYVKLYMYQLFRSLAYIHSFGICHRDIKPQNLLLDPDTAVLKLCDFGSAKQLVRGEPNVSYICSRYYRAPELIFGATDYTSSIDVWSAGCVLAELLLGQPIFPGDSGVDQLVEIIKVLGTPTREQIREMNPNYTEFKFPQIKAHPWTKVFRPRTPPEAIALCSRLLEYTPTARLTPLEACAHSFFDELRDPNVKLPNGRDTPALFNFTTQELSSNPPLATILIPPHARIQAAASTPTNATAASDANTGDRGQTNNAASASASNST
# Dual specificity protein kinase CLK1 (Mus musculus, UniProt P22518), sequence (P22518 whole entry): as the sequence (P22518 whole entry, looked up) above
Structure (SMILES),Activity [1] [%],Activity [2] [%],Activity [3] [%],Activity [4] [%],Activity [5] [%],Activity [6] [%],Activity [7] [%],Activity [8] [%],Activity [9] [%],Activity [10] [%],other results
Nc1ncc2cc3cnccc3c([N+](=O)[O-])c2n1,36,41,25,6,88,74,9,5,56,2,–
CN(C)CNc1ncc2cc3cnccc3c([N+](=O)[O-])c2n1,39,100,15,13,99,73,38,4,41,6,IC50 [11]: 87 nM
Nc1ncc2ccc3ccncc3c2n1,–,–,–,–,–,–,–,–,–,–,Activity [12]: 25%; Activity [13]: 48%; Activity [14]: 63%; Activity [15]: 22%; Activity [16]: 98%; IC50 [17]: 1480 nM; IC50 [18]: 2180 nM; Activity [19]: 71%; Activity [20]: 75%; Activity [21]: 9%; Activity [22]: 100%; Activity [23]: 64%
CN(C)/C=N/c1ncc2cc3cnccc3c([N+](=O)[O-])c2n1,100,100,30,33,94,86,53,31,59,3,–
CC(C)N(/C=N/c1ncc2cc3cnccc3c([N+](=O)[O-])c2n1)C(C)C,95,96,15,53,100,73,60,46,45,1,–
CC(C)N(CNc1ncc2cc3cnccc3c([N+](=O)[O-])c2n1)C(C)C,69,74,1,44,99,53,38,46,61,5,–
